# Screening data deposited in PubChem BioAssay by several laboratories.
# Most compounds without a hit are left out; they make up all but 1.9% or so of the library.
# proCasp3 act = procaspase-3 (human) activation | P42574 | recombinant procaspase-3 D3A, Ac-DEVD-pNA absorbance 405 nm | activation, % at 8.5 µM | 330,000 tested, 0.11% active;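 active means activation above the mean of all tested compounds plus 3 SD, cut at about 21% in these data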;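 further: 0% = DMSO alone and 100% = DMSO wells spiked with extra 5 µM PC-3 D3A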
#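 Test system: Procaspase-3 D3A mutant, all three cleavage aspartates alanine | Dosing: Single dose, 8.5 µM nominal compound, 0.8% DMSO | Schedule: 1 h preincubation, 2 h reaction | Technique: 405 nm absorbance of p-nitroaniline, reads at 0 and 120 min | Repeats: One well per compound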
# PLCb3 inh = PLC-beta3 (human) inhibition, primary screen; 370,000 tested, 0.18% active; inhibition, % at 12.2 µM; Purified PLC-beta3, fluorogenic substrate, fluorescence; AID 720704; Q01970; in the data active means inhibition above about 11%;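 further: 0% = median of compound wells on plate and 100% = full blocker control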
# Target sequence (Q01970 whole entry, looked up): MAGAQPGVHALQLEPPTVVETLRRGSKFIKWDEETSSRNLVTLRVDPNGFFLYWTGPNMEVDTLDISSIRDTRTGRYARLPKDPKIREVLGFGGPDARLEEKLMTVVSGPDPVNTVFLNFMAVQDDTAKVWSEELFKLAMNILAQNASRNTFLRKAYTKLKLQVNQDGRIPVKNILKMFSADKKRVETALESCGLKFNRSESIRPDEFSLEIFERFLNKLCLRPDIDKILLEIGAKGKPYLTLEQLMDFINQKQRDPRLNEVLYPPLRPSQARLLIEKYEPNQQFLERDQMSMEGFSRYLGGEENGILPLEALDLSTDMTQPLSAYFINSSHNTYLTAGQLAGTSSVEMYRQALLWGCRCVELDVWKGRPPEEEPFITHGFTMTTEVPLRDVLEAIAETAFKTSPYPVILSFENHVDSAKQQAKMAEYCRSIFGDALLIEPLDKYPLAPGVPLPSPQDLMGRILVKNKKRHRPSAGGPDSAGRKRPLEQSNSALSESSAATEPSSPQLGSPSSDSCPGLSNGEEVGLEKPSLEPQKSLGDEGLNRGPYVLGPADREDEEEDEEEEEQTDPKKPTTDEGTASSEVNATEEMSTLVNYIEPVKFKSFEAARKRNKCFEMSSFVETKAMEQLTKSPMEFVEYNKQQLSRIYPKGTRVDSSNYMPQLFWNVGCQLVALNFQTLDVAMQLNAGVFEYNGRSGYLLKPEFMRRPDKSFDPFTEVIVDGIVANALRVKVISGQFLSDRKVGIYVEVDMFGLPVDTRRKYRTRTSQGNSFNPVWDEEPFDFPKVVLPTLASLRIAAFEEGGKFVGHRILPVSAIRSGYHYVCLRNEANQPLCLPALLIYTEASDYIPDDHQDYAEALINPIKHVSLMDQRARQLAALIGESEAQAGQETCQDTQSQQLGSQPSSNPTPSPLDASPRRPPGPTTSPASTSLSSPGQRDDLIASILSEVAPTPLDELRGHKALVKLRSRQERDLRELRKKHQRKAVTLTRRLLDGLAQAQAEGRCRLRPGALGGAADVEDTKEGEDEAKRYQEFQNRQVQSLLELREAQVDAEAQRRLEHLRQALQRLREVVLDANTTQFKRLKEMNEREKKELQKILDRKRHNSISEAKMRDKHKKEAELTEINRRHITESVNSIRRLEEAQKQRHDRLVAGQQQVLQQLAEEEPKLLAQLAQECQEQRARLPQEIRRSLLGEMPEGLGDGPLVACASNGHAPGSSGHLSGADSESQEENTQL
# procasp7 counter = counter-screen for procaspase-3 activators: activators of human procaspase-7; P55210; recombinant procaspase-7, Ac-DEVD-pNA absorbance 405 nm; D23A/D198A/D206A triple mutant, cannot self-cleave; scale: DMSO 0, 5 µM enzyme 100; activation, % at 8.5 µM; 330,000 tested, 0.093% active;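 active means percent activation above the screen-wide mean plus 3 SD, cut at about 25% in these data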
#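 System: Procaspase-7 triple mutant (PC-7 D3A); measure: % activation from two-timepoint absorbance difference, scaled to controls; times: 1 h compound preincubation, 2 h substrate cleavage, 25 °C; also added: Ac-DEVD-pNA substrate, 400 µM as added; measured by: Epi-absorbance of released pNA at 405 nm, two timepoints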
# HGIII-sPLA2 inh = Inhibits HGIII-sPLA2 liposome hydrolysis, primary screen. QFRET BODIPY PC-A2 liposome hydrolysis, fluorescence. inhibition, % at 12.2 µM. 370,000 tested, 0.56% active;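 active means inhibition above mean plus 3 SD of compounds lying within the high and low control bounds, cut at about 19% in these data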;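 further: 0% = median of test compound wells and 100% = no enzyme DMSO wells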
# PLCg1 inh = PLC-gamma1 (human) inhibition, primary screen | purified PLC-gamma1, fluorogenic substrate, fluorescence | 370,000 tested, 0.84% active | AID 720700 | P19174 | inhibition, % at 12.2 µM; in the data active means inhibition above about 9.5%
# Arr AP2 block = inhibitors of human beta-arrestin and AP2 interaction. FITC-arrestin peptide / GST-AP2 beads, flow cytometry; AP2 beta2 appendage carries R879A mutation. inhibition, % at 10 µM. 340,000 tested, 0.31% active. AID 504490;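 active means inhibition above a set limit, near 3 SD of compounds lacking own fluorescence, cut at about 54% in these data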;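 further: plate controls were DMSO wells for no effect and 5 µM unlabelled arrestin peptide for full effect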
#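 System: GST-AP2 R879A bound to glutathione beads, E. coli-expressed. Also added: 50 nM FITC-arrestin peptide. Schedule: compound with beads 12 min RT, then probe 1 h RT. Signal: bead flow cytometry, FITC channel. Read-out basis: percent response.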
# PC3 D3A act = counter-screen: procaspase-3 (human) activation; shares compounds with procasp7 counter; recombinant PC-3 D3A, Ac-DEVD-pNA absorbance 405 nm; aspartates 9, 28, 175 changed to alanine; 100% = enzyme control; activation, % at 8.5 µM; 290 tested, under 10 active; AID 493114;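 active means mean percent activation across triplicates above a set limit taken from the earlier primary procaspase-3 screen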;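 further: 0% = DMSO wells and 100% = DMSO wells with 5 µM added PC-3 D3A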
# Procasp7 act = activates human procaspase-7, confirming dual procaspase activators | shares compounds with procasp7 counter | recombinant procaspase-7, Ac-DEVD-pNA absorbance 405 nm; D23A/D198A/D206A mutant that cannot self-cleave | activation, % at 8.5 µM | 290 tested, under 10 active | AID 493115;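 active means mean activation above a set limit carried over from the earlier primary screen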;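 further: 0% = DMSO only and 100% = DMSO with added 5 µM PC-7 enzyme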
# Arr-AP2 CP1 = inhibitors of human beta-arrestin and AP2 interaction. shares compounds with Arr AP2 block. GST-AP2 beads, FITC arrestin peptide binding, flow cytometry; GST-fused beta2-adaptin appendage, R879A mutant. inhibition, % at 10 µM. 1,300 tested, 2% active. AID 504908;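 active means inhibition above a set limit, roughly 3 SD of non-fluorescent compound noise, cut at about 38% in these data; inactive means inhibition at or below that limit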;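 further: loss of bead fluorescence from 50 nM FITC arrestin peptide bound to appendage; 0% = negative control wells and 100% = excess unlabelled arrestin peptide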
# GST GSH counter = GST-GSH bead binding interference, counter-screen. shares compounds with Arr AP2 block. GST-fluorescein binding to GSH beads, fluorescence. inhibition, % at 10 µM. 1,300 tested, 2% active. AID 588338;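 active means inhibition above 50%, about 3 SD of the inhibition seen with non-fluorescent compounds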;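 further: fluorescein maleimide labelled GST captured on 4 micron glutathione beads; higher means more loss of bead fluorescence from quenching or blocked binding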
# sPLA2 confirm = human GIII-sPLA2 inhibition, confirmation | AID 743280 | inhibition, % at 12.2 µM | recombinant hGIII-sPLA2, BODIPY PC-A2 QFRET fluorescence | 2,000 tested, 34% active | shares compounds with HGIII-sPLA2 inh;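 active means mean inhibition across triplicates above the hit cutoff set in the earlier primary screen, cut at about 19% in these data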;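 further: 0% = enzyme with DMSO and 100% = DMSO wells lacking enzyme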
# 535nm interf = counter-screen for HGIII-sPLA2 inhibitors: 535nm fluorescence interference. shares compounds with HGIII-sPLA2 inh. BODIPY FL product fluorescence interference, QFRET. inhibition, % at 12.2 µM. 2,000 tested, 8.5% active;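 active means average inhibition above the solvent-only control mean plus 3 SD, cut at about 6% in these data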;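 further: 0% = DMSO with substrate plus product and 100% = DMSO with substrate alone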
# * marks the source's active call; other numbers are inactive results; i = inactive; · = not tested or not shown.
SMILES,proCasp3 act,PLCb3 inh,procasp7 counter,HGIII-sPLA2 inh,PLCg1 inh,Arr AP2 block,Arr-AP2 CP1,GST GSH counter,others
COc1ccc(-c2oc3c(c2C(=O)OCCO)C(OCCO)CCC3)cc1 (stereo not drawn),·,-148,·,-1,-92,·,·,·,
COc1ccc(-n2c(SCC(=O)Nc3ccc4c(c3)OCO4)nc3sc4c(c3c2=O)CCCC4)cc1,·,0,·,3,1,·,·,·,
CCCCn1c(SCC(=O)c2ccc(O)c(O)c2)nc2ccsc2c1=O,-6,·,-7,·,·,·,·,·,
CCSC1=C(C#N)C2(CCCCC2)C(C#N)=C(N)N1,5,-2,-3,6,-3,-1,·,·,
CCCCOC(=O)c1ccc(NC(=O)COC(=O)C2CSC3(C)CCC(=O)N23)cc1 (stereo not drawn),11,5,4,-14,6,2,-11,-6,
O=C(Nc1cccc(C(F)(F)F)c1)c1cc(S(=O)(=O)N2CCCCC2)ccc1N1CCOCC1,5,-1,-3,-1,-1,-1,·,·,
CC1CCC2(CC1)NC(=O)N(CC(=O)NCc1ccc(Cl)cc1)C2=O (stereo not drawn),2,0,4,-7,-2,-3,·,·,
CCOC(=O)c1c(NC(C)=O)sc2c(O)c(CN3CCN(CC)CC3)ccc12,2,-15,-3,9,-12,64*,15,2,
COc1ccc(S(=O)(=O)N2CCN(C(=O)c3ccc(=O)[nH]n3)CC2)cc1OC,·,-5,·,3,-8,-13,·,·,
COCCCNC(=O)c1ccc(CS(=O)(=O)Cc2cccc(C)c2)o1,4,2,-2,3,1,3,·,·,
COc1cc2c(cc1OC)C1(C)N(CC2)C(C(C)=O)=NN1c1ccc(Cl)cc1 (stereo not drawn),28*,-142,37*,20*,-96,7,·,·,PC3 D3A act=-28;Procasp7 act=-36;sPLA2 confirm=9;535nm interf=-5
C#CCC1c2ccccc2CCN1CC=C (stereo not drawn),·,-1,·,0,-1,·,·,·,
O=C1c2ccccc2C(=O)N1c1cccc2cccnc12,-5,-5,-1,22*,3,58*,-4,-5,sPLA2 confirm=-2;535nm interf=-6
Cn1ccc2c(-c3ccc(C(=O)O)cc3)cc3c(c21)C1CCC3O1 (stereo not drawn),·,i,·,-10,i,·,·,·,
CCn1c(=O)n(CC)c2cc(N3CCCC3)c(NC(=O)c3cccc(OC)c3)cc21,-5,-110,5,4,-77,4,2,5,
C/C(=N\NC(=O)c1ccccc1OCCOc1ccccc1)c1ccccc1F,·,3,·,0,-1,76*,-17,-1,
COc1ccc(CN2CCN(C(=O)c3ccc(S(=O)(=O)NCc4ccco4)cc3)CC2)cc1,·,-1,·,-11,5,27,3,-10,
Cn1ccnc1SCc1cn2ccccc2n1,3,2,-1,6,3,83*,3,5,
Cc1nn(-c2ccc(F)cc2)c(Cl)c1C(=O)N(C)CC(=O)Nc1cccc(F)c1,1,-5,7,0,5,25,·,·,
CCSc1nnc(-c2sc3nnc(-c4ccccc4)c(-c4ccccc4)c3c2N)o1,-11,-121,-15,7,-97,73*,19,13,
CC(C)C[C@H]1COc2cccc(N3CCSCC3)c2S(=O)(=O)N1,·,2,·,1,2,·,·,·,
COc1ccc(C(=O)Nc2cc3c(cc2N2CCOCC2)n(C)c(=O)n3C)cc1OC,5,·,10,·,·,2,-20,-13,
Cc1ccccc1CN1CCCCC(NC(=O)Nc2cccc([N+](=O)[O-])c2)C1=O (stereo not drawn),·,1,·,-21,0,·,·,·,
CCOc1cc(-c2c(C#N)c(N)nc3c2CCc2ccccc2-3)ccc1O,3,-16,26*,-63,-15,-6,·,·,PC3 D3A act=0;Procasp7 act=-5
COc1ccc(-c2cc3nc(-c4ccccc4)cc(N4CCC(O)CC4)n3n2)cc1,-2,-385,32*,6,-349,20,·,·,PC3 D3A act=-1;Procasp7 act=-6
SMILES,proCasp3 act,PLCb3 inh,procasp7 counter,HGIII-sPLA2 inh,PLCg1 inh,Arr AP2 block,Arr-AP2 CP1,GST GSH counter,others
Cc1ccc(Cl)cc1N(CC(=O)NC1CCCC1)C(=O)c1csnn1,5,-5,-8,-4,0,-2,·,·,
COCCN(Cc1ccc(F)cc1)C(=O)c1cc2ccccc2oc1=O,·,-9,·,3,1,-13,·,·,
Cn1c(N)c(C(=O)COC(=O)c2ccc(OC(F)F)cc2)c(=O)n(C)c1=O,3,-1,-8,0,-1,16,0,-1,
COc1ccc(NS(=O)(=O)c2cccc(C(=O)NCC3(N4CCCCC4)CCCCC3)c2)cc1,5,-6,-1,-20,2,-19,12,6,
Cc1sc2nc(CN3CCOCC3)nc(NS(=O)(=O)c3ccccc3)c2c1C,4,-12,-3,-1,-9,7,·,·,
COc1cc(/C=C2/C(=O)N(c3ccc(C)c(C)c3)N=C2C)cc([N+](=O)[O-])c1O,-11,-3,-16,-3,0,5,·,·,
C=CCN1C(=O)[C@@H](CC(=O)NCCCOCCCC)[C@]2(C(=O)OC)CCCCC=C12,·,4,·,-5,3,·,·,·,
CCOCC(=O)Nc1ccc2c(c1)N(S(=O)(=O)c1cccs1)CCC2,7,-1,4,-2,0,56*,-2,-9,
COC(=O)CSc1nc(C)c(C(=O)Nc2ccccc2C)c(-c2ccc(Cl)cc2)c1C#N,21,-6,32*,1,-2,14,·,·,PC3 D3A act=4;Procasp7 act=-22
